In publication PMC9208026 (Journal of pharmacological sciences, 2022):

What was measured:
[1] = system: collagen-induced arthritis (CIA) joints; assay: Histopathology study of limbs; assay type: in vivo, DBA1 mice; conditions: MTX 1.5 mg/kg i.p., CIA mice limbs, H&E, N = 4
[2] = system: bovine type II collagen antibody; assay: Collagen antibody level in CIA mice serum; assay type: in vivo, DBA1 mice; conditions: CIA mice serum at end of study, ELISA, N = 6
How it was run: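 Serum came from CIA DBA1 mice (N = 6 per group) at the end of the study, spun at 10,000 rpm for 10 min, then cleared at 10,000 rpm for 3 min and diluted 1:40,000. Anti-bovine type II collagen ELISA: wells blocked 1 h at room temperature; standards and samples 2 h; secondary antibody 1 h; TMB 15 min; stopped and read at A450. Levels were taken from a standard curve; mean ± SEM.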

`CN(Cc1cnc2nc(N)nc(N)c2n1)c1ccc(C(=O)N[C@@H](CCC(=O)O)C(=O)O)cc1` [MTX, Methotrexate] was tested, and the “histopathological changes (inflammation, synovial hyperplasia, cartilage/bone erosion)” value [1] was “reduced occurrence of the changes” and the “bovine collagen antibody level in serum compared to vehicle group” value [2] was “lower”.
